# Sampled rows, rich in hits. Any-hit rate of the full collection: about 1.7%.
# CAL PDZ FP-1: CAL PDZ (human) peptide binding inhibition; Q9HD26; purified CAL PDZ, TMR-peptide fluorescence polarization, 1 h; inhibition, % at 24.9 µM; 0.92% of 300,000 active; AID 602252;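 active = mean inhibition of at least 30% with at least half of replicates also reaching 30%; inconclusive = no clear call, values can overlap the other calls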;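 also: 0% = DMSO neutral control and 100% = excess unlabeled competitor peptide PRC23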
# ARNT-TACC3 inh: disruptors of human ARNT/TACC3 interaction | inhibition, % at 9.99 µM | Q9Y6A5 | AlphaScreen His-ARNT PAS-B/GST-TACC3 binding, luminescence; TACC3 fragment carries E629A point mutation | AID 623870 | 0.66% of 390,000 active;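 active = mean inhibition of replicates at least 50% and at least half of replicates each reaching 50%; inconclusive = half or more replicates reach 50% but mean below 50%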;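 also: 0% = complete ARNT plus TACC3 wells and 100% = ARNT alone without TACC3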
# Rce1 inh: yeast Ras-converting enzyme inhibition; Q03530; yeast membranes, quenched prenylated peptide cleavage fluorescence; calls only; 0.27% of 290,000 active;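 active = fall in fluorescence gain of 50% or more versus controls, with final raw signal at or below 3038400; inconclusive = same 50% fall but final raw signal above 3038400; inactive = fall in fluorescence gain under 50%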;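 also: plate controls were neutral control wells for no effect and wells lacking membranes for full effect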
# Target sequence (Q03530 whole entry, looked up): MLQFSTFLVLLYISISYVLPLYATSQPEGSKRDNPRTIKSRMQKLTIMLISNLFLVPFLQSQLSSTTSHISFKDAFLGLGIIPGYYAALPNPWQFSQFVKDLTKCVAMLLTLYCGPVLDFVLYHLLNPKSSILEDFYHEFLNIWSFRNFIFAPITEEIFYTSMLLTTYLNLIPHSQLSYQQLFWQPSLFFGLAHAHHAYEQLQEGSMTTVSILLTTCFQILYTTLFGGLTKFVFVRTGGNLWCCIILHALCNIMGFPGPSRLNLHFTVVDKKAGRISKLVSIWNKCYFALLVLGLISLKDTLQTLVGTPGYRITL
# AI-2 QS modul: modulators of Vibrio harveyi AI-2 quorum sensing system | Vibrio harveyi JMH597 AI-2 luminescence/OD600 ratio, 9 h; stronger effect = lower value; strain lacks LuxN and CqsS sensors; 0 = neutral-control median | activity change, % at 7.5 µM | 0.4% of 300,000 active; in the data active = activity change below about -75%, passing the limit was not always enough; inconclusive = no clear call, values can overlap the other calls;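 also: luminescence divided by OD600 gain over 9 h not by final OD600 alone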
# CAL PDZ FP-2: inhibitors of human CAL PDZ peptide binding | Q9HD26 | purified CAL PDZ, TMR-peptide fluorescence polarization, 1 h | inhibition, % at 20 µM | 0.02% of 330,000 active;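 active = highest replicate inhibition of at least 40%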;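 also: plate controls were DMSO neutral control wells for no effect and unlabeled competitor peptide control wells for full effect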
#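 Material: tagged CAL PDZ domain; buffer or medium: 25 mM sodium phosphate pH 7.4, 150 mM NaCl, TCEP, IgG, Thesit; compound dosing: single point, 20 µM; schedule: 1 h incubation at room temperature before polarization reading; measured by: FP readout, S and P plane fluorescence; read-out basis: percent inhibition from loss of millipolarization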
# * marks the source's active call; other numbers are inactive results; i = inactive; ? = inconclusive; nt = no result given; + = active, no number.
SMILES,CAL PDZ FP-1,ARNT-TACC3 inh,Rce1 inh,AI-2 QS modul,CAL PDZ FP-2
Cc1[nH]c2ccccc2c1/C=N/Nc1nc2ccccc2[nH]1,nt,45.4*,i,15.3,0.1
C[C@H]1CN([C@@H](C)CO)S(=O)(=O)c2ccc(-c3ccccc3F)cc2O[C@H]1CN(C)C,nt,18.8,nt,nt,nt
CCOC(=O)c1c(-c2ccccc2)oc2ccc(OCC(O)CNCCN(C)C)cc12 (centres undefined),1.9,42.2,+,16.4,-2.5
CC(C)C(NC(=O)c1ccco1)C(=O)NCC(c1ccco1)N1CCCCC1 (centres undefined),-0.7,-8.9,+,6.3,0.5
COc1ccc(/C=N/Nc2nc(C(=O)O)cs2)cc1,-1.2,45.3*,i,24.5,0.1
OC(CN1CCOCC1)Cn1c(-c2cccc(Cl)c2)nc2ccccc21 (centres undefined),-3.8,-3.1,nt,9.3,-2.1
CCCN1C(=O)/C(=c2\s/c(=C3\C=Cc4ccccc4N3CC)c(=O)n2-c2ccccc2)SC1=S,nt,nt,i,10.0,nt
O=C(COC(=O)c1cc(=O)[nH]c2ccccc12)Nc1cccc(S(=O)(=O)N2CCOCC2)c1,75.9*,15.8,i,28.2,-6.5
CCOc1ccc(/C=N/Nc2ccccn2)cc1OC,29.7,10.3,i,20.8,-0.6
CCOC(=O)N1CCC(N2CCN(S(=O)(=O)c3ccc(C)cc3)CC2)CC1,1.4,-1.9,i,15.9,-1.3
CN(C)CC(=O)N[C@H]1CC[C@H](CCn2cc(C3CCCCC3)nn2)O[C@@H]1CO,nt,-3.4,nt,nt,nt
COCCNC(=O)c1ccccc1NC(=O)c1ccccc1N(C)S(C)(=O)=O,0.1,-5.9,i,12.2,-0.2
CCOc1ncccc1C(=O)OCC(=O)Nc1nnc(-c2ccccc2)o1,nt,53.7*,i,-0.1,0.0
COc1ccc(CN2CCNC(=O)C2CC(=O)NC2CCCCCCC2)cc1OC (centres undefined),54.9*,2.0,i,19.9,-0.4
CCCCn1c(SCC(=O)N(C)C2CCS(=O)(=O)C2)nc2cc(S(N)(=O)=O)ccc21 (centres undefined),52.5*,-1.7,i,9.6,0.1
Cc1c(NC(=S)N/N=C\c2ccccc2O)c(=O)n(-c2ccccc2)n1C,-0.4,66.4*,i,8.8,-1.6
COC(=O)/C(=C/Nc1ccc(O)cc1)[N+](=O)[O-],65.6*,23.7*,i,20.6,0.4
Cc1ccc(C(=O)N/N=C/c2ccc(-c3ccccc3[N+](=O)[O-])o2)cn1,-0.5,26.9*,i,9.0,-2.2
O=C(NCCN1CCOCC1)C(=O)NCC1OCCN1S(=O)(=O)c1ccc(F)cc1 (centres undefined),83.0*,30.9,i,7.3,2.9
O=C(O)c1cc(-c2ccccc2)n[nH]1,-7.1,-29.0,i,14.0,-1.7
N=c1c[n+](-c2ccc(Cl)cc2)[n-]o1,2.5,-6.3,i,-0.1,-0.5
O=C(c1ccco1)N1CCN(Cc2cc(=O)oc3cc(O)ccc23)CC1,48.2*,-3.5,nt,nt,-0.7
Cc1ccc(NC(=O)c2c(-c3ccccc3)noc2C)nc1,+,-10.7,i,-0.3,-0.6
CCn1cc(/C=C(\NC(=O)c2ccccc2F)C(=O)N2CCOCC2)c2ccccc21,-4.5,-7.5,+,5.2,-2.0
Cc1cc(-n2c(=S)sc3c(=O)n(-c4ccc(F)cc4)c(SCC(=O)O)nc32)ccc1Cl,-4.9,22.3*,i,2.5,-1.1
SMILES,CAL PDZ FP-1,ARNT-TACC3 inh,Rce1 inh,AI-2 QS modul,CAL PDZ FP-2
Cc1onc(-c2ccccc2)c1C(=O)NC(=S)NNC(=O)c1ccccc1O,-0.6,58.5*,i,34.0,0.5
O=C1CN(C(=S)NC(=O)c2ccc(-c3ccccc3)cc2)CCN1,42.6*,-4.1,i,14.7,-0.8
CCOC(=O)Cc1c(Cl)c2ccccc2[nH]c1=O,-1.1,-8.3,i,32.0,-0.1
COc1ccccc1C(OC(=O)c1cccs1)C(=O)NCc1ccco1 (centres undefined),-5.9,-4.3,i,18.5,-3.8
CCOc1ccc2c(ccc(/C=C/c3cc(C)c4cccnc4c3O)[n+]2C)c1,-1.8,65.3*,nt,nt,-0.5
Cc1cc(C(=O)Nc2cccc3c2O[C@@H](CN(C)S(=O)(=O)c2cccs2)[C@H](C)CN([C@H](C)CO)C3=O)n(C)n1,nt,-25.8,nt,nt,nt
Cc1cccc(N2NC(=O)/C(=C/c3ccc(-c4ccc(Cl)c(C(=O)O)c4)o3)C2=O)c1,96.8*,-6.5,i,14.4,-0.2
COc1cccc(CNc2cccc3cccnc23)c1O,nt,23.1,i,6.8,-1.7
Cc1cc(Cl)c2ccc(Cl)cc2n1,3.5,-5.0,i,9.7,0.1
CCc1ccc(S(=O)(=O)/N=C2\C=C(Nc3ccc(C(=O)O)cc3)C(=O)c3ccccc32)cc1,1.8,73.7*,i,10.9,0.5
CCOC(=O)CSC(CC)C(=O)Nc1nnc(C(C)C)s1 (centres undefined),nt,4.0,i,11.0,-0.6
CC(C)(C)c1ccc(C(=O)NC(=S)Nc2ccc(N3CCOCC3)cc2)cc1,32.6*,-11.0,i,1.1,0.6
O=C(O)CC1S/C(=N/N=C/c2ccccn2)NC1=O (centres undefined),nt,71.0*,i,12.2,-1.7
CC(C)C(NS(=O)(=O)c1ccccc1F)C(=O)N1CCc2ccccc2C1 (centres undefined),1.2,-4.1,i,17.5,-2.6
O=C(Nc1ccccc1)c1ccc2snnc2c1,78.4*,-7.3,i,4.6,-0.4
O=Cc1cn(-c2ccccc2)nc1-c1ccc(F)cc1,-2.4,-1.2,i,-10.0,-0.4
Cc1ccc(NC(=O)OCCNC(=O)OC(C)C)cc1,37.6*,-1.5,i,15.3,0.4
CN(C)CC(=O)N[C@@H]1C=C[C@@H](CC(=O)NCc2ccccc2F)O[C@@H]1CO,nt,12.0,nt,nt,nt
CC(Sc1nncs1)C(=O)Nc1ccc2c(c1)OCO2 (centres undefined),-3.3,-31.3,i,18.9,-0.7
O=C(CSc1nnc2ccc(-c3cccnc3)nn12)Nc1ccc(F)cc1,2.7,4.8,i,0.6,-2.5
COC(=O)c1c(N2C(=O)[C@H]3[C@@H](C2=O)[C@]2(C(=O)Nc4c2ccc(C)c4C)N2CCC[C@@H]32)sc(C)c1C,1.0,0.1,i,21.0,-0.7
CCc1ccccc1OCC(=O)Nc1ccc(F)c(S(=O)(=O)N2CCOCC2)c1,30.8*,nt,nt,nt,-0.5
O=C(O)CCCN1C(=O)/C(=C\c2ccco2)SC1=S,-2.6,2.8,i,38.0,-1.3
CC1CCCCC12NC(=O)N(CC(=O)OCc1ccccc1F)C2=O (centres undefined),-4.1,8.9,nt,nt,-2.2
N=c1c(C(=O)NCc2ccc(F)cc2)cc2c(=O)n3ccccc3nc2n1Cc1cccnc1,-3.5,nt,+,19.3,-2.2

# From PubChem
